Laboratory results: ChEMBL document CHEMBL1123771, “Synthesis and structure-activity relationships of potent new angiotensin converting enzyme inhibitors containing saturated bicyclic amino acids” (J Med Chem, 1987)

How the values were obtained:
[1] = system: Rattus norvegicus; test: Maximum change in mean aortic blood pressure in conscious renal 2-kidney/1-clip goldblatt hypertensive rat at a dose 0.3 mg/kg administered orally at 8h; 4 animals tested; format: functional, Artery; conditions: route oral
In short: (§1)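 Male Sprague–Dawley rats, 4 weeks old, given a silver clip (0.2-mm gap) on the left renal artery with the other kidney intact. Hypertension developed over 4–8 weeks, then rats (280–320 g) were aortic-cannulated; only those with mean pressure >160 mmHg were used. Oral dosing. One-minute running averages were logged every 30 min. Results are mean ± 1 SEM, from 3–5 rats.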

[2] = system: Rattus norvegicus; test: Mean aortic base line blood pressure in conscious renal 2-kidney/1-clip goldblatt hypertensive rat at a dose 1.0 mg/kg administered orally; format: functional, Artery; conditions: route oral; in short: as §1
[3] = system: Rattus norvegicus; test: Maximum change in mean aortic blood pressure in conscious renal 2-kidney/1-clip goldblatt hypertensive rat at a dose 3.0 mg/kg administered orally at 5h; 4 animals tested; format: functional, Artery; conditions: route oral; in short: as §1
[4] = system: Rattus norvegicus; test: Mean aortic base line blood pressure in conscious renal 2-kidney/1-clip goldblatt hypertensive rat at a dose 3.0 mg/kg administered orally; format: functional, Artery; conditions: route oral
[5] = system: Rattus norvegicus; test: Maximum change in mean aortic blood pressure in conscious renal 2-kidney/1-clip goldblatt hypertensive rat at a dose 30 mg/kg administered orally at 10h; 4 animals tested; format: functional, Artery; conditions: route oral; in short: as §1
[6] = system: Rattus norvegicus; test: Mean aortic base line blood pressure in conscious renal 2-kidney/1-clip goldblatt hypertensive rat at a dose 0.3 mg/kg administered orally; format: functional, Artery; conditions: route oral
[7] = system: Rattus norvegicus; test: Mean aortic base line blood pressure in conscious renal 2-kidney/1-clip goldblatt hypertensive rat at a dose 0.1 mg/kg administered orally; format: functional, Artery; conditions: route oral; in short: as §1
[8] = system: Rattus norvegicus; test: Maximum change in mean aortic blood pressure in conscious renal 2-kidney/1-clip goldblatt hypertensive rat at a dose 1.0 mg/kg administered orally at 5h; 4 animals tested; format: functional, Artery; conditions: route oral; in short: as §1
[9] = system: Rattus norvegicus; test: Mean aortic base line blood pressure in conscious renal 2-kidney/1-clip goldblatt hypertensive rat at a dose 30 mg/kg administered orally; format: functional, Artery; conditions: route oral, 30 mg/kg
[10] = biological target: T1, Angiotensin-converting enzyme (Rattus norvegicus, UniProt P47820); test: Inhibition of rat Angiotensin I converting enzyme (ACE), using Hip-Gly-Gly as synthetic substrate.
T1 sequence (P47820 whole entry): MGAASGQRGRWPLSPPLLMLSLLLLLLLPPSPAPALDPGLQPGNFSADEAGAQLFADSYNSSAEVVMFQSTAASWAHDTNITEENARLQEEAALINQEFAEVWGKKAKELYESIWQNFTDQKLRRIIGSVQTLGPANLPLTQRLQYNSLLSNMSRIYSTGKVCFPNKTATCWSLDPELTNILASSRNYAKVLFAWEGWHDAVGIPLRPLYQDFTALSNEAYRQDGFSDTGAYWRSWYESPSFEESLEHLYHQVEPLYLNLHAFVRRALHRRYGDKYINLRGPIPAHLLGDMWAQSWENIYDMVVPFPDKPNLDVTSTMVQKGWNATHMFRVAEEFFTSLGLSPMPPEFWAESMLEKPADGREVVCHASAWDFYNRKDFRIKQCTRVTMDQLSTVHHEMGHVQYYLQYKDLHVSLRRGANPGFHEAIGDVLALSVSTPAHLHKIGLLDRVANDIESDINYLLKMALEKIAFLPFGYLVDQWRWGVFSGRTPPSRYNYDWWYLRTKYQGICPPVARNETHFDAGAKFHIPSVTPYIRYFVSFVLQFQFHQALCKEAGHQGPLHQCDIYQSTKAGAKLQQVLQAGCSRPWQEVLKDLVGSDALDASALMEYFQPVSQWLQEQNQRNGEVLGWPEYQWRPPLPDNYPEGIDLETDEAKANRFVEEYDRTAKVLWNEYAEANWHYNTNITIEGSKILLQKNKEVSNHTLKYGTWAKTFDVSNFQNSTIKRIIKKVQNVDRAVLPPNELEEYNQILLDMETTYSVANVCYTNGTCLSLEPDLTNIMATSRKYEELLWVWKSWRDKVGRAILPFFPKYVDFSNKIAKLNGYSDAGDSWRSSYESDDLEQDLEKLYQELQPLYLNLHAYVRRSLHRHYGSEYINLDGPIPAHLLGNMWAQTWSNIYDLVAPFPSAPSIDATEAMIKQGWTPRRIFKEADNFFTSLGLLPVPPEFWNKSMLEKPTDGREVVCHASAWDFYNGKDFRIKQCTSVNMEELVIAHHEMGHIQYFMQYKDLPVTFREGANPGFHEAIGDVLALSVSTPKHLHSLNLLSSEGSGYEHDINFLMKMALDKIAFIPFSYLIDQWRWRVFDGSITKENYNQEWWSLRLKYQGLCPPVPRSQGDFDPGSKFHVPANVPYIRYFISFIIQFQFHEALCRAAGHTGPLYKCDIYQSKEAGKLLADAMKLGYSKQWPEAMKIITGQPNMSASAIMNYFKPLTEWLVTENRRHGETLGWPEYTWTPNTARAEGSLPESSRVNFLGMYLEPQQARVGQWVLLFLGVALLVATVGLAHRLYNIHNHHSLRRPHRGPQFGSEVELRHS
In short: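 Radioassay of converting-enzyme activity with Hip-Gly-Gly as substrate; compounds dissolved at 2–5 mg/mL in Me2SO, then diluted to test concentrations in pH 8 buffer (0.05 M Hepes, 0.1 M NaCl, 0.6 M Na2SO4).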

`CC(CS)C(=O)N1[C@H](C(=O)O)C[C@@H]2CCCC[C@@H]21` (stereo in doubt; 9c) was tested, and the “Mean aortic blood pressure” value [1] was -19 mmHg, the “Mean aortic blood pressure” value [2] was 178 mmHg and the “Mean aortic blood pressure” value [3] was -81 mmHg. For the same compound, the “Mean aortic blood pressure” value [4] was 190 mmHg, the “Mean aortic blood pressure” value [5] was -115 mmHg and the “Mean aortic blood pressure” value [6] was 185 mmHg. For the same compound, the “Mean aortic blood pressure” value [7] was 184 mmHg, the “Mean aortic blood pressure” value [8] was -72 mmHg and the “Mean aortic blood pressure” value [9] was 197 mmHg. It also gave an IC50 [10] of 7.7 nM.
